ChEMBL document CHEMBL4002604, “Evaluation of biological properties of 3,3',4,4'-benzophenonetetracarboxylic dianhydride derivatives and their ability to inhibit hexokinase activity” (2017)

Assays:
P19 [1] = assay: Cytotoxicity against undifferentiated mouse P19 cells assessed as cell mass at 1 to 100 uM after 48 hrs by SRB assay relative to control; format: functional
In short: (§1)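 Cell mass by SRB assay in P19 cells (CRL-1825), either undifferentiated (P19SCs) or differentiated (P19dCs). Cells exposed to 1, 10 or 100 µM for 24, 48 or 72 h. Values expressed relative to untreated control. Means ± SD from at least 4 independent measurements, 6 repeats each. Significance vs control at p<0.05.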

P19 [2] = assay: Cytotoxicity against undifferentiated mouse P19 cells assessed as cell mass at 1 to 100 uM after 72 hrs by SRB assay relative to control; format: functional; in short: as §1
P19 [3] = assay: Cytotoxicity against differentiated mouse P19 cells assessed as cell mass at 1 to 100 uM after 24 hrs by SRB assay relative to control; format: functional; in short: as §1
P19 [4] = assay: Cytotoxicity against differentiated mouse P19 cells assessed as cell mass at 1 to 100 uM after 48 hrs by SRB assay relative to control; format: functional; in short: as §1
P19 [5] = assay: Cytotoxicity against differentiated mouse P19 cells assessed as cell mass at 1 to 100 uM after 72 hrs by SRB assay relative to control; format: functional; in short: as §1
P19 [6] = assay: Cytotoxicity against undifferentiated mouse P19 cells assessed as metabolic activity at 1 to 100 uM after 24 hrs by resazurin assay relative to control; format: functional
In short: (§2)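 Metabolic activity by resazurin reduction in undifferentiated (P19SCs) or differentiated (P19dCs) P19 cells. Exposure to 1, 10 or 100 µM for 24, 48 or 72 h. Read-out relative to untreated control. Significance vs control at p<0.05.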

P19 [7] = assay: Cytotoxicity against undifferentiated mouse P19 cells assessed as metabolic activity at 1 to 100 uM after 48 hrs by resazurin assay relative to control; format: functional; in short: as §2
P19 [8] = assay: Cytotoxicity against undifferentiated mouse P19 cells assessed as metabolic activity at 1 to 100 uM after 72 hrs by resazurin assay relative to control; format: functional; in short: as §2
P19 [9] = assay: Cytotoxicity against differentiated mouse P19 cells assessed as metabolic activity at 1 to 100 uM after 24 hrs by resazurin assay relative to control; format: functional; in short: as §2
P19 [10] = assay: Cytotoxicity against differentiated mouse P19 cells assessed as metabolic activity at 1 to 100 uM after 48 hrs by resazurin assay relative to control; format: functional; in short: as §2
P19 [11] = assay: Cytotoxicity against differentiated mouse P19 cells assessed as metabolic activity at 1 to 100 uM after 72 hrs by resazurin assay relative to control; format: functional; in short: as §2
P19 [12] = assay: Cytotoxicity against undifferentiated mouse P19 cells assessed as mitochondrial membrane potential at 1 uM after 24 hrs by TMRF dye based fluorescence assay relative to control; format: functional
In short: (§3)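 Undifferentiated (P19SCs) or differentiated (P19dCs) P19 cells incubated 24 or 72 h with 1 or 100 µM. Mitochondrial membrane potential and mitochondrial superoxide levels measured and expressed relative to untreated control. Means ± SD from 4 independent measurements, at least 4 repeats each. Significance at p<0.05.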

P19 [13] = assay: Cytotoxicity against undifferentiated mouse P19 cells assessed as mitochondrial membrane potential at 100 uM after 72 hrs by TMRF dye based fluorescence assay relative to control; format: functional; in short: as §3
P19 [14] = assay: Cytotoxicity against undifferentiated mouse P19 cells assessed as mitochondrial superoxide anion level at 1 uM after 24 hrs by MitoSox dye based fluorescence assay relative to control; format: functional; in short: as §3
P19 [15] = assay: Cytotoxicity against undifferentiated mouse P19 cells assessed as mitochondrial superoxide anion level at 1 uM after 72 hrs by MitoSox dye based fluorescence assay relative to control; format: functional; in short: as §3
P19 [16] = assay: Cytotoxicity against differentiated mouse P19 cells assessed as mitochondrial membrane potential at 1 uM after 24 hrs by TMRF dye based fluorescence assay relative to control; format: functional; in short: as §3
P19 [17] = assay: Cytotoxicity against differentiated mouse P19 cells assessed as mitochondrial membrane potential at 100 uM after 24 hrs by TMRF dye based fluorescence assay relative to control; format: functional; in short: as §3
[18] = target: T1, Hexokinase-2 (Homo sapiens) (UniProt P52789); assay: Inhibition of recombinant human HK2 using [U-14C]-labeled glucose as substrate in presence of ATP and NADP by G6PD enzyme coupled spectrophotometric assay; conditions: in the assay text read “glucose” for “[U-14C]-labeled glucose”
T1 sequence (whole entry): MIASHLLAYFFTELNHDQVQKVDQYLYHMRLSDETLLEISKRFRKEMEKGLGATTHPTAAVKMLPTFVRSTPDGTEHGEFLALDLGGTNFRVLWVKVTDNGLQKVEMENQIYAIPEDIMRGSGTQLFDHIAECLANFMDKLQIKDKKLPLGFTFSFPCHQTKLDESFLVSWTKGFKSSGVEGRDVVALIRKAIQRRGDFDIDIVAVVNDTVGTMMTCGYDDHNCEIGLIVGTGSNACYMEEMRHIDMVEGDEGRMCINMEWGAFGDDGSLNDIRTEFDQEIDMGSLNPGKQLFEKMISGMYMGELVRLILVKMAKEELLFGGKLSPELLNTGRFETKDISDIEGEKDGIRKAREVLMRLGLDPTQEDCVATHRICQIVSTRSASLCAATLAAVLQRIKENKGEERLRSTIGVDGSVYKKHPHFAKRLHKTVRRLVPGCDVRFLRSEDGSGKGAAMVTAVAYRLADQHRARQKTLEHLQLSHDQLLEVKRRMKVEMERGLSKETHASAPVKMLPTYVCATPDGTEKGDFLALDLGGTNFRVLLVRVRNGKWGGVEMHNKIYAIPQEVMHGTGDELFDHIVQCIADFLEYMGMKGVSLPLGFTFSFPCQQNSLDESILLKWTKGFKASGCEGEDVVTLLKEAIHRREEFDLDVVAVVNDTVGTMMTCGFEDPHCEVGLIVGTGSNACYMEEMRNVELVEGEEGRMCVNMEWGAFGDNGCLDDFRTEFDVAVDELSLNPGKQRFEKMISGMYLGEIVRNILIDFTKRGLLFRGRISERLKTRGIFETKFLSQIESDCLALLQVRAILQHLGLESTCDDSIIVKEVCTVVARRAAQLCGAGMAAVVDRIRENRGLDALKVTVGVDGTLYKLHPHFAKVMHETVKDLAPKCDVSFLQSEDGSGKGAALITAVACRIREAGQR
In short: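 Coupled hexokinase assay at 340 nm following G6P-dependent NADP→NADPH conversion. Enzyme source is freshly prepared, centrifuged undifferentiated P19 lysate supernatant or recombinant human HKII. Buffer: 100 mM Tris-HCl pH 8.0, 0.5 mM EDTA, 10 mM MgCl2, 2 mM glucose, 0.1 mM NADP, 0.1 U/ml G6PD. Preincubated 10 min at 37°C; reaction started with 10 mM ATP. Means ± SD, 4 experiments, at least 4 repeats each.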

P19 [19] = assay: Cytotoxicity against differentiated mouse P19 cells assessed as mitochondrial membrane potential at 100 uM after 72 hrs by TMRF dye based fluorescence assay relative to control; format: functional; in short: as §3
P19 [20] = assay: Cytotoxicity against differentiated mouse P19 cells assessed as mitochondrial superoxide anion level at 1 uM after 24 hrs by MitoSox dye based fluorescence assay relative to control; format: functional; in short: as §3
P19 [21] = assay: Cytotoxicity against differentiated mouse P19 cells assessed as mitochondrial superoxide anion level at 1 uM after 72 hrs by MitoSox dye based fluorescence assay relative to control; format: functional; in short: as §3

Question: Which results are given for O=C(c1ccc2c(c1)C(=O)N(c1cccc(O)c1)C2=O)c1ccc2c(c1)C(=O)N(c1cccc(O)c1)C2=O?
Answer: Activity (P19 [1]): 79.9%; Activity (P19 [2]): 58.9%; Activity (P19 [3]): 100%; Activity (P19 [4]): 102.2%; Activity (P19 [5]): 71.9%; Activity (P19 [6]): 102.6%; Activity (P19 [7]): 76.5%; Activity (P19 [8]): 59.8%; Activity (P19 [9]): 100%; Activity (P19 [10]): 97.5%; Activity (P19 [11]): 91.5%; Activity (P19 [12]): 86%; Activity (P19 [13]): 131.1%; Activity (P19 [14]): 83.2%; Activity (P19 [15]): 106%; Activity (P19 [16]): 94.5%; Activity (P19 [17]): 96.4%; inhibition [18]: Dose-dependent effect; Activity (P19 [19]): 50.9%; Activity (P19 [20]): 112.2%; Activity (P19 [21]): 105.3%
